Assay results taken from PubChem BioAssay.
Calls of active or inactive are those of the source.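 How the source made its calls, unless noted: active means GFP response above 150% of the DMSO level; inconclusive means fewer than 70 events counted for a yeast strain; inactive means the rest.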

Assays:
[1] = hit retest on RPL19A-GFP reporter strain – cell-based, S. cerevisiae, flow cytometry, cherry picks, mother/daughter gates, confirmation (AID 2270;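 active means GFP response below 50% of the DMSO control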); details: 3 h, at 10 µM, stronger effect = lower value, 100 = same GFP as DMSO wells
[2] = yeast TOR pathway reporter LAP4-GFP change – cell-based, cherry picks, flow cytometry, mother/daughter gates, confirmation (AID 2271;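 active means GFP response above 150% of the DMSO control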;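 further: ratio of sample to DMSO plate mean so 100% equals DMSO level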); details: S. cerevisiae LAP4-GFP strain, 3 h, at 10 µM, stronger effect = higher value, 100 means same as DMSO control
Procedure, shortened: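 System: GFP-fusion yeast strain; Incubation: compound exposure 3 h at 30 °C, end-over-end rotation; Measured by: GFP by flow cytometry; Read-out: median GFP fluorescence as percent of plate-mean DMSO wells; Medium: synthetic complete (SC) yeast growth medium; Compound: single test-compound dose, 10 µM final; Benchmarks: DMSO-only negative wells, rapamycin 400 ng/mL positive wells.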

[3] = TOR pathway reporter MEP2-GFP, retest of hits – S. cerevisiae, flow cytometry GFP, cherry picks, confirmation (AID 2272;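 active means GFP response above 150% of the DMSO control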;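 further: ratio of well signal to plate DMSO mean so 100% equals DMSO level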); details: S. cerevisiae MEP2-GFP strain, 3 h, at 10 µM, stronger effect = higher value
[4] = yeast AGP1-GFP fluorescence change, single-dose – cell-based, flow cytometry, S. cerevisiae, cherry picks, confirmation (AID 2273);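 further: median GFP channel fluorescence over the whole cell population gate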; details: S. cerevisiae AGP1-GFP strain, 3 h, at 10 µM
[5] = TOR pathway CIT2 reporter hit retest – S. cerevisiae, GFP fusion, cherry picks, mother/daughter gates, confirmation (AID 2274); details: S. cerevisiae CIT2-GFP strain, flow cytometry, 3 h, at 10 µM, stronger effect = higher value
[6] = measured here: daughter cell gate
[7] = measured here: mother cell gate
[8] = measured here: daughter cell gate response
[9] = measured here: mother cell gate response

Row | Compound | GFP response vs DMSO [1] | GFP response vs DMSO [1, 6] [%] | GFP response vs DMSO [1, 7] [%] | GFP response relative to DMSO [2] | GFP response relative to DMSO [2, 8] [%] | GFP response relative to DMSO [2, 9] [%] | GFP response vs DMSO [3] | GFP response, % of DMSO [4] | GFP response, % of DMSO [5] | GFP response, % of DMSO [5, 6] [%] | GFP response, % of DMSO [5, 7] [%]
1 | CCc1sc(C(=O)N2CCc3ccccc32)cc1C | 94.9% (inactive) | 93.3 | 94.6 | 114% (inactive) | 111 | 114 | 99.3% (inactive) | 96.8% (inactive) | 87.5% (inactive) | 85.2 | 88.2
2 | COc1cc(OC)cc(-c2nc(-c3ccccc3OC)no2)c1 | 97.8% (inactive) | 99.3 | 95.6 | 97.7% (inactive) | 97.5 | 101 | 114% (inactive) | 108% (inactive) | 107% (inactive) | 108 | 107
3 | Cc1sc(NC(=O)c2cccs2)nc1-c1ccccc1 | 106% (inactive) | 95.7 | 105 | 110% (inactive) | 106 | 112 | 109% (inactive) | 97.5% (inactive) | 95.9% (inactive) | 93.8 | 95.6
4 | O=C(Nc1ccc(S(=O)(=O)N2CCOCC2)cc1)c1ccc([N+](=O)[O-])cc1Cl | 99.6% (inactive) | 101 | 99.7 | 94.1% (inactive) | 94.4 | 94 | 102% (inactive) | 91.7% (inactive) | 101% (inactive) | 103 | 99.7
5 | CC[n+]1cc(C)ccc1/C=C/c1ccc(N(C)C)cc1 | 104% (inactive) | 106 | 103 | 134% (inactive) | 138 | 128 | 162% (inactive) | 104% (inactive) | 134% (inactive) | 141 | 126
6 | COc1ccc(-c2cc(=O)n(-c3nc4ccccc4[nH]3)[nH]2)cc1 | 98.6% (inactive) | 101 | 99.3 | 117% (inactive) | 119 | 113 | 103% (inactive) | 98% (inactive) | 95.9% (inactive) | 97.4 | 94.4
7 | O=C(NCC(c1ccc(F)cc1)N1CCOCC1)c1cc(F)c(F)c(F)c1F (stereo not drawn) | 100% (inactive) | 99.6 | 101 | 102% (inactive) | 102 | 102 | 101% (inactive) | 102% (inactive) | 102% (inactive) | 101 | 101
8 | CCNC(=O)/C(C#N)=C/c1c(N2CCOCC2)nc2ccccn2c1=O | 96.9% (inactive) | 99.3 | 95.4 | 102% (inactive) | 101 | 104 | 103% (inactive) | 102% (inactive) | 100% (inactive) | 101 | 99.3
9 | Nc1nc(SCC(=O)Nc2cc(C(F)(F)F)ccc2N2CCOCC2)n[nH]1 | 99% (inactive) | 99.9 | 97.9 | 101% (inactive) | 101 | 98.3 | 105% (inactive) | 101% (inactive) | 99.7% (inactive) | 99.1 | 98.5
10 | Cc1[nH][nH]c(=O)c1C(c1ccc(-c2ccc(Cl)c(Cl)c2)o1)c1c(C)[nH][nH]c1=O | 104% (inactive) | 104 | 101 | 173% (active) | 142 | 169 | 130% (inactive) | 115% (inactive) | 103% (inactive) | 105 | 102
11 | CC(C)(C)c1cc(C(c2cccnc2)N2CCN(CCO)CC2)cc(C(C)(C)C)c1O (stereo not drawn) | 98.2% (inactive) | 108 | 91.3 | 151% (active) | 168 | 138 | 118% (inactive) | 94.3% (inactive) | 99.3% (inactive) | 126 | 82.8
12 | CCn1c(=O)c(C(=O)NCc2ccc(OC)c(OC)c2)c(O)c2ccccc21 | 97.6% (inactive) | 99.1 | 99.2 | 94.1% (inactive) | 92.8 | 94 | 100% (inactive) | 103% (inactive) | 105% (inactive) | 106 | 106
13 | CCOc1ccccc1N1CCN(C(=O)c2ccccc2)CC1 | 97.6% (inactive) | 98.5 | 98.8 | 101% (inactive) | 101 | 103 | 102% (inactive) | 101% (inactive) | 101% (inactive) | 100 | 99.1
14 | CCN(CC)c1ccc(/C=C/c2ccc3ccc(OC)cc3[n+]2CC)cc1 | 102% (inactive) | 101 | 101 | 117% (inactive) | 113 | 119 | 133% (inactive) | 98.9% (inactive) | 107% (inactive) | 110 | 104
15 | COc1ccccc1-c1nnc(NC(=O)c2ccc(S(=O)(=O)N(C)C)cc2)o1 | 99.2% (inactive) | 98.6 | 98.7 | 111% (inactive) | 112 | 109 | 119% (inactive) | 93.3% (inactive) | 105% (inactive) | 106 | 106
16 | Cc1c(NC2=C(Cl)C(=O)N(c3ccccc3Cl)C2=O)c(=O)n(-c2ccccc2)n1C | 94.7% (inactive) | 96.6 | 95.6 | 93.7% (inactive) | 96.6 | 94.1 | 96.6% (inactive) | 102% (inactive) | 110% (inactive) | 108 | 110
17 | CCOc1ccc(-c2noc(-c3ccncc3)n2)cc1OCC | 96.4% (inactive) | 93.7 | 95.7 | 106% (inactive) | 106 | 106 | 116% (inactive) | 98.8% (inactive) | 102% (inactive) | 103 | 99.3

Row | Compound | GFP response vs DMSO [1] | GFP response vs DMSO [1, 6] [%] | GFP response vs DMSO [1, 7] [%] | GFP response relative to DMSO [2] | GFP response relative to DMSO [2, 8] [%] | GFP response relative to DMSO [2, 9] [%] | GFP response vs DMSO [3] | GFP response, % of DMSO [4] | GFP response, % of DMSO [5] | GFP response, % of DMSO [5, 6] [%] | GFP response, % of DMSO [5, 7] [%]
18 | O=C(NCc1ccccc1)c1nc(S(=O)(=O)Cc2ccccc2)ncc1Cl | 101% (inactive) | 99.2 | 98.5 | 108% (inactive) | 108 | 108 | 100% (inactive) | 104% (inactive) | 96.5% (inactive) | 93.2 | 98.7
19 | N#C/C(=C\c1ccc(N2CCOCC2)o1)c1ccccc1 | 98.2% (inactive) | 97.3 | 98.5 | 102% (inactive) | 102 | 103 | 104% (inactive) | 93.8% (inactive) | 104% (inactive) | 104 | 103
20 | CCc1nnc(N2C(=O)c3cccc4cccc(c34)C2=O)s1 | 94.5% (inactive) | 95 | 93.3 | 94.1% (inactive) | 92.9 | 94.4 | 108% (inactive) | 98.8% (inactive) | 100% (inactive) | 101 | 99.3
21 | CC1CCc2c(C(=O)NCc3cccnc3)csc2C1 (stereo not drawn) | 94.2% (inactive) | 94.2 | 92.7 | 111% (inactive) | 109 | 113 | 94.7% (inactive) | 95.9% (inactive) | 87.2% (inactive) | 84.8 | 88.2
22 | Cc1cc(N2CCC(C)CC2)n2ncc(-c3ccccc3)c2n1 | 99.9% (inactive) | 98.7 | 100 | 96.2% (inactive) | 94.1 | 98.3 | 97.8% (inactive) | 101% (inactive) | 102% (inactive) | 99.7 | 101
23 | CCC(C)(C)NC(=O)C(c1cccs1)N(CC1CCCO1)C(=O)Cn1nnc2ccccc21 (stereo not drawn) | 95.3% (inactive) | 95.9 | 94.4 | 98.9% (inactive) | 96 | 99.5 | 101% (inactive) | 102% (inactive) | 101% (inactive) | 105 | 102
24 | COc1ccc(/C=C/C(=O)c2ccc(OC)cc2O)cc1 | 99.9% (inactive) | 100 | 99.3 | 98.8% (inactive) | 99.3 | 100 | 104% (inactive) | 100% (inactive) | 102% (inactive) | 102 | 100
25 | O=C(CSc1cccc[n+]1[O-])CSc1cccc[n+]1[O-] | 97.8% (inactive) | 101 | 95 | 119% (inactive) | 116 | 120 | 103% (inactive) | 103% (inactive) | 97.2% (inactive) | 101 | 98.2
26 | COCCN1C2=C(COC(C)(C)C2)C(=S)NC1c1ccccc1 (stereo not drawn) | 98% (inactive) | 98.9 | 99 | 94.1% (inactive) | 96 | 94 | 107% (inactive) | 99.1% (inactive) | 107% (inactive) | 108 | 108
27 | Cc1cc(O)c(C(=O)/C=C/c2cccc([N+](=O)[O-])c2)c(=O)o1 | 98.7% (inactive) | 101 | 95.8 | 149% (inactive) | 142 | 152 | 110% (inactive) | 107% (inactive) | 86.1% (inactive) | 90.5 | 81.5
28 | O=C(c1c(F)cccc1F)N1CCN(c2ccccc2F)CC1 | 99.4% (inactive) | 99.1 | 98.4 | 103% (inactive) | 102 | 103 | 100% (inactive) | 92.1% (inactive) | 107% (inactive) | 106 | 106
29 | CCN(CC)N=Nc1[nH]nc2nc(C)cc(C)c12 | 127% (inactive) | 103 | 118 | 120% (inactive) | 102 | 116 | 137% (inactive) | 120% (inactive) | 133% (inactive) | 123 | 134
30 | COc1ccc(/C=C/C(=O)NC(=S)NNC(=O)c2cnccn2)cc1 | 105% (inactive) | 91.1 | 79.2 | 166% (active) | 120 | 162 | 140% (inactive) | 78.5% (inactive) | 115% (inactive) | 99.1 | 106
31 | O=C(Nc1cc(Sc2ccccn2)cc([N+](=O)[O-])c1)c1ccc([N+](=O)[O-])cc1 | 97.8% (inactive) | 98.4 | 96.9 | 98.9% (inactive) | 101 | 98.4 | 110% (inactive) | 104% (inactive) | 107% (inactive) | 106 | 106
32 | COc1ccccc1CNC(=O)CS(=O)Cc1nc(-c2ccc(OC)c(OC)c2)oc1C (stereo not drawn) | 97.2% (inactive) | 97.4 | 98 | 96.7% (inactive) | 97.6 | 96.1 | 105% (inactive) | 97.6% (inactive) | 104% (inactive) | 108 | 103
33 | CCCC(=O)Nc1ccc(NC(=O)c2cc3ccccc3o2)c(OC)c1 | 98.8% (inactive) | 98.4 | 98 | 98.2% (inactive) | 99.1 | 98.4 | 103% (inactive) | 102% (inactive) | 97.3% (inactive) | 99.2 | 87
